# In ChEMBL document CHEMBL5338772, “Stereochemical Control of Splice Modulation in FD-895 Analogues” (J Med Chem, 2023):
# Active and inactive are the calls of the source. The rule behind the calls is not given here.
# Experiments:
# [1] = system: SF3A1 pre-mRNA; experiment: Modulation of splicing in SF3A1 pre-mRNA in human HCT-116 cells assessed as intron 6 retention level at 44 nM incubated for 4 hrs by qRT-PCR analysis; type: functional, cell-based; conditions: filed as modulator
# [2] = system: AURKA pre-mRNA; experiment: Modulation of splicing in AURKA pre-mRNA in human HCT-116 cells assessed as effect on exon 4 skipping at 44 nM incubated for 4 hrs by qRT-PCR analysis; type: functional, cell-based; conditions: filed as modulator
# [3] = system: SF3B1 pre-mRNA; experiment: Modulation of splicing in SF3B1 pre-mRNA in human HCT-116 cells assessed as intron 13 retention level at 44 nM incubated for 4 hrs by qRT-PCR analysis; type: functional, cell-based; conditions: filed as modulator
# In short: (§1)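 HCT-116 cells in supplemented McCoy's 5a, compound added from DMSO stock to a final 0.5% DMSO, 4 h at a single standardized concentration per analogue. Total RNA isolated and DNase-treated (1 µg). qPCR used 2.5 µM each primer on 5 ng cDNA, 40 cycles. Intron retention was computed by the 2^-CT method relative to GAPDH and expressed versus untreated cells set to 1.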
# [4] = system: HCT-116; experiment: Cytotoxicity against human HCT-116 cells assessed as reduction in cell viability at 44 nM incubated for 4 hrs by MTS assay; type: toxicity, cell-based; conditions: hct-116, 4 h, 0.044 µM
# [5] = system: SF3A3 pre-mRNA; experiment: Modulation of splicing in SF3A3 pre-mRNA in human HCT-116 cells assessed as intron 5 retention level at 44 nM incubated for 4 hrs by qRT-PCR analysis; type: functional, cell-based; conditions: filed as modulator
# [6] = Cytotoxicity against human HCT-116 cells assessed as cell growth inhibition incubated for 72 hrs by MTS assay; type: toxicity, cell-based
# In short: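 HCT-116 cells (ATCC; split every other day, no more than five generations, mycoplasma-tested) plated at 5 × 10³ cells/well in supplemented McCoy's 5a and grown 24 h at 37 °C, 5% CO₂. Compound added from DMSO (0.5% DMSO final) for 72 h. Cells washed with PBS, MTS reagent added for 2 h at 37 °C, A490 read against A690. GI₅₀ fitted from dose curves of 3 biological replicates.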
# [7] = system: DNAJB1 pre-mRNA; experiment: Modulation of splicing in DNAJB1 pre-mRNA in human HCT-116 cells assessed as intron 2 retention level at 44 nM incubated for 4 hrs by qRT-PCR analysis; type: functional, cell-based; conditions: filed as modulator
# [8] = system: SF3B2 pre-mRNA; experiment: Modulation of splicing in SF3B2 pre-mRNA in human HCT-116 cells assessed as intron 10 retention level at 44 nM incubated for 4 hrs by qRT-PCR analysis; type: functional, cell-based; conditions: filed as modulator; in short: as §1
# [9] = system: HCT-116; experiment: Modulation of splicing in PLK-1 pre-mRNA in human HCT-116 cells assessed as effect on exon 3 inclusion at 44 nM incubated for 4 hrs by qRT-PCR analysis; type: functional, cell-based; conditions: filed as modulator
# [10] = system: DNAJB1 pre-mRNA; experiment: Modulation of splicing in DNAJB1 pre-mRNA in human HCT-116 cells assessed as reduction in intron 2 retention level at 100 to 500 nM incubated for 24 hrs by qRT-PCR analysis; type: functional, cell-based; conditions: filed as modulator, dose 100-500 nM
# In short: (§2)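 HCT-116 cells in supplemented McCoy's 5a with 0.5% DMSO, treated 24 h at 100, 250 or 500 nM; untreated cells as control. Total RNA isolated, 1 µg DNase I-treated, reverse transcribed. qPCR on 5 ng cDNA with 2.5 µM each primer, 40 cycles of 95 °C 30 s, 55 °C 60 s, 72 °C 60 s. Splice-event primers for intron retention or exon skipping; SF2 primers measure total expression. 2^-CT method relative to GAPDH, untreated set at 1.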
# [11] = system: HCT-116; experiment: Cytotoxicity against human HCT-116 cells assessed as reduction in cell viability at 42 nM incubated for 4 hrs by MTS assay; type: toxicity, cell-based; conditions: hct-116, 4 h, 0.042 µM
# [12] = system: SF3A1 pre-mRNA; experiment: Modulation of splicing in SF3A1 pre-mRNA in human HCT-116 cells assessed as intron 6 retention level at 42 nM incubated for 4 hrs by qRT-PCR analysis; type: functional, cell-based; conditions: filed as modulator
# [13] = system: HCT-116; experiment: Downregulation of SF2 mRNA expression in human HCT-116 cells at 100 to 500 nM incubated for 24 hrs by qRT-PCR analysis; type: functional, cell-based; conditions: dose 100-500 nM; in short: as §2
# [14] = system: AURKA pre-mRNA; experiment: Modulation of splicing in AURKA pre-mRNA in human HCT-116 cells assessed as effect on exon 4 skipping at 42 nM incubated for 4 hrs by qRT-PCR analysis; type: functional, cell-based; conditions: filed as modulator
# [15] = system: SF3B2 pre-mRNA; experiment: Modulation of splicing in SF3B2 pre-mRNA in human HCT-116 cells assessed as intron 10 retention level at 42 nM incubated for 4 hrs by qRT-PCR analysis; type: functional, cell-based; conditions: filed as modulator; in short: as §1
# [16] = system: SF3B1 pre-mRNA; experiment: Modulation of splicing in SF3B1 pre-mRNA in human HCT-116 cells assessed as intron 13 retention level at 42 nM incubated for 4 hrs by qRT-PCR analysis; type: functional, cell-based; conditions: filed as modulator; in short: as §1
# [17] = system: DNAJB1 pre-mRNA; experiment: Modulation of splicing in DNAJB1 pre-mRNA in human HCT-116 cells assessed as intron 2 retention level at 42 nM incubated for 4 hrs by qRT-PCR analysis; type: functional, cell-based; conditions: filed as modulator
# [18] = system: SF3B2 pre-mRNA; experiment: Modulation of splicing in SF3B2 pre-mRNA in human HCT-116 cells assessed as increase in intron 10 retention level incubated for 24 hrs by qRT-PCR analysis; type: functional, cell-based; conditions: filed as modulator, dose 100-500 nM
# In short: (§3)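 HCT-116 cells in supplemented McCoy's 5a with 0.5% final DMSO were treated for 24 h at 100, 250 or 500 nM. Total RNA isolated and DNase-treated (1 µg). qPCR used 2.5 µM each primer on 5 ng cDNA, 40 cycles. Intron retention was computed by the 2^-CT method relative to GAPDH and expressed versus untreated cells set to 1.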
# [19] = system: HCT-116; experiment: Cytotoxicity against human HCT-116 cells assessed as reduction in cell viability at 500 nM incubated for 24 hrs by MTS assay; type: toxicity, cell-based; conditions: hct-116, 24 h, 0.5 µM
# In short: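 HCT-116 cells plated at 5 × 10³ cells/well in supplemented McCoy's 5a and grown 24 h at 37 °C, 5% CO₂. Compound given at 500 nM, the top dose of the 24 h splicing series, in 0.5% DMSO for 24 h. Cells washed with PBS, MTS reagent added for 2 h at 37 °C, A490 read against A690.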
# [20] = system: SF3B1 pre-mRNA; experiment: Modulation of splicing in SF3B1 pre-mRNA in human HCT-116 cells assessed as increase in intron 13 retention level incubated for 24 hrs by qRT-PCR analysis; type: functional, cell-based; conditions: filed as modulator, dose 100-500 nM; in short: as §3
# [21] = system: SF3A3 pre-mRNA; experiment: Modulation of splicing in SF3A3 pre-mRNA in human HCT-116 cells assessed as intron 5 retention level at 42 nM incubated for 4 hrs by qRT-PCR analysis; type: functional, cell-based; conditions: filed as modulator
# [22] = system: HCT-116; experiment: Downregulation of PLK-1 mRNA expression in human HCT-116 cells at 100 to 500 nM incubated for 24 hrs by qRT-PCR analysis; type: functional, cell-based; conditions: dose 100-500 nM; in short: as §2
# [23] = system: DNAJB1 pre-mRNA; experiment: Modulation of splicing in DNAJB1 pre-mRNA in human HCT-116 cells assessed as intron 2 retention level at 34 nM incubated for 4 hrs by qRT-PCR analysis; type: functional, cell-based; conditions: filed as modulator
# [24] = system: SF3A3 pre-mRNA; experiment: Modulation of splicing in SF3A3 pre-mRNA in human HCT-116 cells assessed as intron 5 retention level at 34 nM incubated for 4 hrs by qRT-PCR analysis; type: functional, cell-based; conditions: filed as modulator
# [25] = system: SF3B1 pre-mRNA; experiment: Modulation of splicing in SF3B1 pre-mRNA in human HCT-116 cells assessed as intron 13 retention level at 34 nM incubated for 4 hrs by qRT-PCR analysis; type: functional, cell-based; conditions: filed as modulator; in short: as §1
# [26] = system: SF3B2 pre-mRNA; experiment: Modulation of splicing in SF3B2 pre-mRNA in human HCT-116 cells assessed as intron 10 retention level at 34 nM incubated for 4 hrs by qRT-PCR analysis; type: functional, cell-based; conditions: filed as modulator; in short: as §1
# [27] = system: HCT-116; experiment: Cytotoxicity against human HCT-116 cells assessed as reduction in cell viability at 34 nM incubated for 4 hrs by MTS assay; type: toxicity, cell-based; conditions: hct-116, 4 h, 0.034 µM
# [28] = system: HCT-116; experiment: Downregulation of SF3 mRNA expression in human HCT-116 cells at 34 nM incubated for 4 hrs by qRT-PCR analysis; type: functional, cell-based
# [29] = system: SF3A1 pre-mRNA; experiment: Modulation of splicing in SF3A1 pre-mRNA in human HCT-116 cells assessed as intron 6 retention level at 34 nM incubated for 4 hrs by qRT-PCR analysis; type: functional, cell-based; conditions: filed as modulator
smiles,measurement,setting,value
CC[C@H](OC)[C@@H](C)[C@H]1O[C@@H]1[C@H](O)[C@H](C)/C=C/C=C(\C)[C@H]1OC(=O)C[C@@H](O)CC[C@@](C)(O)[C@@H](OC(C)=O)/C=C/[C@@H]1C,Activity,[1],> 3
same,Activity,[2],Active
same,Activity,[3],< 3
same,Activity,[4],Non-Toxic
same,Activity,[5],< 3
same,GI50 at 72 h,[6],2.7 nM
same,Activity,[7],> 3
same,Activity,[8],> 3
same,Activity,[9],Active
CC[C@H](OC)[C@@H](C)[C@H]1O[C@@H]1[C@@H](O)[C@H](C)/C=C/C=C(\C)[C@H]1OC(=O)C[C@H](O)CC[C@@](C)(O)[C@@H](OC(C)=O)/C=C/[C@@H]1C,Activity,[10],Active
same,Activity,[11],Non-Toxic
same,Activity,[12],> 3
same,Activity,[13],inactive
same,Activity,[14],Active
same,Activity,[15],> 3
same,Activity,[16],< 3
same,GI50 at 72 h,[6],2.2 nM
same,Activity,[17],> 3
same,Activity,[18],Dose-Dependent Effect
same,Activity,[19],Non-Toxic
same,Activity,[20],Dose-Dependent Effect
same,Activity,[21],< 3
same,Activity,[22],inactive
CC[C@H](OC)[C@@H](C)[C@H]1O[C@@H]1[C@@H](O)[C@H](C)/C=C/C=C(\C)[C@H]1OC(=O)C[C@H](O)CC[C@@](C)(O)[C@H](OC(C)=O)/C=C/[C@@H]1C,GI50 at 72 h,[6],860 nM
CC[C@H](OC)[C@@H](C)[C@H]1O[C@@H]1[C@H](O)[C@H](C)/C=C/C=C(\C)[C@H]1OC(=O)C[C@H](O)CC[C@@](C)(O)[C@@H](OC(C)=O)/C=C/[C@@H]1C,Activity,[23],> 3
same,Activity,[24],< 3
same,Activity,[25],< 3
same,Activity,[26],> 3
same,GI50 at 72 h,[6],1.9 nM
same,Activity,[19],Non-Toxic
same,Activity,[27],Non-Toxic
same,Activity,[28],Active
same,Activity,[29],> 3
